Hits are enriched below; roughly 5.8% of the tested compounds scored in any of these assays.
T cruzi growth-1 – blocks T. cruzi growth in NIH3T3 culture; 5.9% of 77,000 active; AID 624255; inhibition, % at 8.34 µM; T. cruzi beta-gal in NIH3T3, GalScreen luminescence, 90 h;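 active = mean inhibition above about 93%, with at least 55% of replicates each passing it, limit read from the data, passing the limit was not always enough; inconclusive = only one of those two conditions holds; inactive = neither condition holds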
Pf Dd2 growth – inhibitors of Plasmodium falciparum Dd2 growth. 2.3% of 94,000 active. AID 1159554. activity change, % at 10 µM. P. falciparum Dd2 growth, SYBR Green, 72 h; active compounds read low; in the data active = activity change below about -80%; inconclusive = no clear call, values can overlap the other calls
GASC1 inh – blocks human GASC-1 (KDM4C) demethylase activity; Q9H3R0; GST-KDM4C 2-372, H3K9me3 peptide, LANCE TR-FRET; inhibition, % at 12.5 µM; 0.15% of 96,000 active; AID 720574;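 active = mean replicate inhibition above about 25%, with at least 55% of replicates also reaching it, limit read from the data, passing the limit was not always enough; inconclusive = only one of those two conditions met; inactive = neither condition met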
Target sequence (Q9H3R0 2-372 limits assumed): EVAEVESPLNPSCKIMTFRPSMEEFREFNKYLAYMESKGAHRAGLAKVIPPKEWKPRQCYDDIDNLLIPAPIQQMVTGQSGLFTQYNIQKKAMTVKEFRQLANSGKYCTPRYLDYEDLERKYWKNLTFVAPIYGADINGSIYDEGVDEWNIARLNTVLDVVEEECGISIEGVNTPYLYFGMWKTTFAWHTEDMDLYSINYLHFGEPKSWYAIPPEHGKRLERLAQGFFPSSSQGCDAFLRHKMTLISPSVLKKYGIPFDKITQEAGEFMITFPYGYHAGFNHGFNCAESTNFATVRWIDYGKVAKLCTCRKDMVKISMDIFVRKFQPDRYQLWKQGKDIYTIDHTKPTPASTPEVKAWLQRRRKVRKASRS
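Material: N-terminal GST-fused human GASC-1 (KDM4C) fragment, residues 2-372. Input: 10 nM enzyme. Incubation: enzyme reaction 30 min, then detection 60 min, both room temperature. Doses: one test concentration per compound. Read-out basis: inhibition from TR-FRET ratio decrease. Detection: LANCE TR-FRET, excitation 340 nm, emissions 618 and 671 nm.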
IDH1 mut inh – IDH1 R132H (human) inhibition | O75874 | IDH1 R132H reductase, diaphorase/resazurin fluorescence, 60 min | inhibition, % at 10 µM | 0.18% of 70,000 active | AID 624101; in the data active = inhibition above about 34%; inconclusive = no clear call, values can overlap the other calls; inactive = below about 11%
T cruzi growth-2 – inhibitors of T. cruzi proliferation; inhibition, % at 8.35 µM; 72% of 5,600 active; shares compounds with T cruzi growth-1; T. cruzi beta-gal in NIH3T3, GalScreen luminescence, 90 h;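 active = mean replicate inhibition above about 95% and at least 55% of replicates individually reaching it, limit read from the data; inconclusive = only one of the two criteria is met; inactive = neither criterion is met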
T cruzi growth-3 – Trypanosoma cruzi proliferation inhibition | T. cruzi beta-gal in NIH3T3, GalScreen luminescence, 90 h | inhibition, % at 2.09 µM | 21% of 5,600 active | shares compounds with T cruzi growth-1;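 active = mean inhibition above about 95%, with at least 55% of replicates also reaching it, limit read from the data; inconclusive = meets just one of the two conditions; inactive = meets neither condition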
3T3 cytotox – cytotoxicity in mouse NIH/3T3 fibroblasts | 14% of 5,600 active | NIH/3T3 viability, CellTiter-Glo ATP luminescence, 90 h | shares compounds with T cruzi growth-1 | AID 651742 | cytotoxicity (signal decrease), % at 8.35 µM;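 active = mean signal decrease across replicates above about 35% based on untreated-well scatter, with enough replicates individually passing, limit read from the data; inconclusive = no rule stated though some were filed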
NIH3T3 tox 2 – kills mouse NIH/3T3 fibroblasts. shares compounds with T cruzi growth-1. NIH/3T3 viability, CellTiter-Glo ATP luminescence, 90 h. inhibition, % at 24.9 µM. 56% of 5,600 active. AID 651744;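 active = mean loss of cell viability signal at or above a set limit, and enough replicates individually reaching it; inconclusive = meets only the mean limit or only the replicate share; inactive = meets neither condition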
Hits are given with their value; n = inactive; u = inconclusive; x = no result shown; ! = a repeat was not active.

SMILES	T cruzi growth-1	Pf Dd2 growth	GASC1 inh	IDH1 mut inh	T cruzi growth-2	T cruzi growth-3	3T3 cytotox	NIH3T3 tox 2
COc1cccc(NC(=O)N2[C@H](CNC(C)C)[C@H](c3ccccc3)[C@@H]2CO)c1	n	n	n	x	x	x	x	x
Oc1ccccc1C1=Nc2ccccc2N=C(c2ccc(Cl)cc2)C1	x	x	x	n	x	x	x	x
COc1ccc(C#Cc2ccc3c(c2)O[C@H](CN(C)C(=O)Nc2cccc(OC)c2)[C@H](C)CN([C@@H](C)CO)S3(=O)=O)cc1	116	-86	n	x	111	104	n	n
Cc1ccc(-c2ccc3c(c2)O[C@@H](CN(C)Cc2ccc(F)cc2)[C@@H](C)CN([C@@H](C)CO)S3(=O)=O)cc1	n	n	n	n	x	x	x	x
C[C@@H]1CN([C@@H](C)CO)S(=O)(=O)c2ccc(C#Cc3cccc(F)c3)cc2O[C@H]1CN(C)C(=O)NC1CCCCC1	x	n	n	n	x	x	x	x
C[C@@H]1CCCCO[C@H](CN(C)Cc2ccc(C(F)(F)F)cc2)[C@H](C)CN([C@H](C)CO)C(=O)c2cc(NC(=O)C3CCCCC3)ccc2O1	u	n	n	x	96	110	n	n
Cc1cc(C)c(S(=O)(=O)N(C)CC(=O)Nc2ccc(F)c(Cl)c2)c(C)c1	x	x	x	n	x	x	x	x
CC(C)n1nnc(CC(=O)NN)n1	x	x	x	n	x	x	x	x
C[C@@H]1CN([C@H](C)CO)S(=O)(=O)c2ccc(C#CC(C)(C)O)cc2O[C@H]1CN(C)Cc1ccncc1	u	n	n	n	n	n	44.2	71.5
C[C@H]1CN([C@@H](C)CO)C(=O)c2cc(C#Cc3ccccc3F)cnc2O[C@@H]1CN(C)C(=O)c1ccc2c(c1)OCO2	124.8	-82.3	n	x	110.3	n	n	36.7
C[C@@H]1CCCCO[C@@H](CN(C)S(C)(=O)=O)[C@@H](C)CN([C@H](C)CO)C(=O)c2cc(N(C)C)ccc2O1	100.7!	n	n	x	n	n	n	n
CCCNC(=O)N1[C@@H]2c3ccc(-c4ccc(F)cc4)c(=O)n3C[C@@H]2[C@@H](CO)[C@@H]1C(=O)N1CCCCC1	102	x	n	x	n	n	n	n
C[C@H](CO)N1C[C@H](C)[C@@H](CN(C)S(=O)(=O)c2ccc(F)cc2)Oc2cc(-c3cccc(F)c3)ccc2S1(=O)=O	118	n	n	x	97	104	39	42
COc1ccccc1NC(=O)N1CCCCN2[C@@H](CO)[C@H](c3ccc(-c4ccccc4)cc3)[C@@H]2C1	102	n	x	x	100	n	45	103
C[C@H]1CCCCO[C@H](CN(C)S(=O)(=O)c2cccs2)[C@@H](C)CN([C@@H](C)CO)C(=O)c2cc(NC(=O)Nc3ccccc3)ccc2O1	107	x	n	n	106	n	n	27
CCC1(CC)Cc2ccccc2-c2[nH]c(=S)n(Cc3ccccc3)c(=O)c21	x	x	x	n	x	x	x	x
Cc1ccc(N(C(C)C(=O)Nc2ccc(Cl)cc2)S(C)(=O)=O)cc1C (stereo unspecified)	x	x	x	n	x	x	x	x
CC=Cc1ccc2n(c1=O)C[C@@H]1[C@@H](CO)[C@H](C(=O)NCCc3ccncc3)N(CCC(F)(F)F)[C@H]21 (mixture of isomers)	108	n	n	x	n	n	n	n
COc1ccc(S(=O)(=O)N(C)CC(N)=O)cc1	x	x	x	n	x	x	x	x
C[C@H](CO)N1C[C@H](C)[C@H](CN(C)C(=O)c2ccccc2)OCCCC[C@H](C)Oc2ccc(NS(=O)(=O)c3ccc(Cl)cc3)cc2C1=O	101	n	n	x	n	n	n	n
C[C@H]1CCCCO[C@@H](CN(C)Cc2ccc(C(F)(F)F)cc2)[C@@H](C)CN([C@@H](C)CO)C(=O)c2cc(NC(=O)Nc3ccc(C(F)(F)F)cc3)ccc2O1	u	-83	n	x	u	113	38	n
C[C@H](CO)N1C[C@H](C)[C@@H](CN(C)Cc2ccc(Oc3ccccc3)cc2)Oc2c(NC(=O)Nc3ccc4c(c3)OCO4)cccc2C1=O	u	n	n	x	109	n	n	n
CC(C)NC(=O)Nc1ccc2c(c1)C(=O)N([C@H](C)CO)C[C@@H](C)[C@H](CN(C)C(=O)NC1CCCCC1)OCCCC[C@@H](C)O2	96	n	n	x	n	n	n	n
COc1ccccc1CNC(=O)c1ccc(Cl)c(S(=O)(=O)N2CCOCC2)c1	x	x	x	n	x	x	x	x
C[C@H]1CN([C@@H](C)CO)C(=O)c2cc(/C=C/c3ccccc3)cnc2O[C@H]1CN(C)C(=O)c1cccc(F)c1	n	n	x	n	x	x	x	x
SMILES	T cruzi growth-1	Pf Dd2 growth	GASC1 inh	IDH1 mut inh	T cruzi growth-2	T cruzi growth-3	3T3 cytotox	NIH3T3 tox 2
C[C@@H]1CN([C@H](C)CO)C(=O)Cc2cc(NC(=O)c3ccncc3)ccc2O[C@H]1CN(C)Cc1ccc(Oc2ccccc2)cc1	105	n	n	n	109	n	n	103
COc1ccc(NC(=O)Nc2ccc3c(c2)C(=O)N([C@H](C)CO)C[C@@H](C)[C@H](CN(C)Cc2ccccc2)OCCCC[C@H](C)O3)cc1	n	n	n	n	x	x	x	x
COc1cc([N+](=O)[O-])cc(CN2CCN(CCO)CC2)c1O	x	x	x	n	x	x	x	x
Cc1ccccc1-c1ccc([C@H]2[C@@H](CO)N3CCCCN(C(=O)c4cccnc4)C[C@@H]23)cc1	102.5	n	n	x	99.5	102.4	37.7	48.7
C[C@H](CO)N1C[C@H](C)[C@H](CN(C)C(=O)Cc2ccccc2)OCc2ccccc2-c2c(n(C)c3ccccc23)C1=O	n	n	n	n	x	x	x	x
Cc1cc(=O)[nH]c(SCCOc2ccc(C(=O)c3ccccc3)cc2)n1	x	x	x	n	x	x	x	x
CCOC(=O)C1CCCCN1Cc1ccc(OC)c(O)c1 (stereo unspecified)	x	x	x	n	x	x	x	x
COc1ccccc1NC(=O)N1CCCCN2[C@H](CO)[C@H](c3ccc(-c4cccc(F)c4)cc3)[C@@H]2C1	115	n	n	x	101	110	n	37

Screening results (PubChem)
